Assay results reported in ChEMBL document CHEMBL4406905, “The adduct formation between the thioguanine-polyamine ligands and DNA with the AP site under UVA irradiated and non-irradiated conditions” (Bioorg Med Chem, 2019).
Calls of active or inactive are those of the source. No cut-off for these calls is given here.

Tests used:
[1] = Binding affinity to A-T-C/T-A-G duplex DNA (unknown origin) assessed as change in melting temperature at 10 uM by UV-Vis spectrophotometric analysis (reference value: 52.0 +/- 0.1 degC)
[2] = Binding affinity to A-G-C/T-C-G duplex DNA (unknown origin) assessed as change in melting temperature at 10 uM by UV-Vis spectrophotometric analysis (reference value: 48.5 +/- 0.1 degC)
[3] = Induction of DNA cleavage in 5'-FAM-DNA1(U)/DNA2(A) duplex DNA (unknown origin) assessed as formation DNA8 at 10 uM measured for 5 hrs by fluorescence based PAGE analysis
Outline: (§1)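 DNA1(U)/DNA2(X) was annealed 5 min at 70 °C and treated with uracil-DNA glycosylase (0.2 unit/µl, pH 7.4, 37 °C, 15 min) to form the AP site. The 100 nM duplex was re-annealed in 10 mM HEPES-NaOH pH 7.0 with 100 mM NaCl, then incubated with 10 µM ligand at 37 °C for 5–300 min. Reactions were quenched with urea/EDTA loading buffer on ice. Products were run on 12% denaturing PAGE (8 M urea), imaged by 5'-FAM fluorescence, and band ratios (%) quantified.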

[4] = Induction of DNA cleavage in 5'-FAM-DNA1(U)/DNA2(A) duplex DNA (unknown origin) assessed as formation of beta elimination production DNA4 at 10 uM measured for 5 hrs by fluorescence based PAGE analysis; outline: as §1
[5] = Induction of DNA cleavage in 5'-FAM-DNA1(U)/DNA2(C) duplex DNA (unknown origin) assessed as formation of DNA8 at 10 uM by fluorescence based PAGE analysis; outline: as §1
[6] = Binding affinity to C-F-A/G-C-T duplex DNA (unknown origin) assessed as change in melting temperature at 10 uM by UV-Vis spectrophotometric analysis (reference value: 32.0 +/- 0.4 degC)
[7] = Induction of DNA cleavage in 5'-FAM-DNA1(U)/DNA2(C) duplex DNA (unknown origin) assessed as formation of beta elimination production DNA4 at 10 uM measured for 5 hrs by fluorescence based PAGE analysis; outline: as §1
[8] = Induction of DNA cleavage in 5'-FAM-DNA1(U)/DNA2(A) duplex DNA (unknown origin) assessed as formation of DNA8 at 10 uM by fluorescence based PAGE analysis; outline: as §1
[9] = Induction of DNA cleavage in 5'-FAM-DNA1(U)/DNA2(C) duplex DNA (unknown origin) assessed as formation DNA8 at 10 uM measured for 5 hrs by fluorescence based PAGE analysis; outline: as §1
[10] = Binding affinity to A-C-C/T-G-G duplex DNA (unknown origin) assessed as change in melting temperature at 10 uM by UV-Vis spectrophotometric analysis (reference value: 54.8 +/- 0.0 degC)
[11] = Induction of DNA cleavage in 5'-FAM-DNA1(U)/DNA2(A) duplex DNA (unknown origin) assessed as change in formation of DNA4 at 10 uM by fluorescence based PAGE analysis; outline: as §1
[12] = Binding affinity to A-F-C/T-A-G duplex DNA (unknown origin) assessed as change in melting temperature at 10 uM by UV-Vis spectrophotometric analysis (reference value: 33.6 +/- 0.2 degC)
[13] = Binding affinity to A-A-C/T-T-G duplex DNA (unknown origin) assessed as change in melting temperature at 10 uM by UV-Vis spectrophotometric analysis (reference value: 52.1 +/- 0.1 degC)
[14] = Binding affinity to A-F-C/T-G-G duplex DNA (unknown origin) assessed as change in melting temperature at 10 uM by UV-Vis spectrophotometric analysis (reference value: 34.4 +/- 0.2 degC)
[15] = Binding affinity to C-G-A/G-C-T duplex DNA (unknown origin) assessed as change in melting temperature at 10 uM by UV-Vis spectrophotometric analysis (reference value: 55.2 +/- 0.1 degC)
[16] = Binding affinity to A-G-A/T-C-T duplex DNA (unknown origin) assessed as change in melting temperature at 10 uM by UV-Vis spectrophotometric analysis (reference value: 50.3 +/- 0.1 degC)
[17] = Photo-activated binding affinity to A-F-C/T-C-G duplex DNA (unknown origin) at 100 uM measured for 24 hrs by HPLC analysis
Outline: (§2)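 Duplex at 10 µM (F = tetrahydrofuran AP analogue) with 100 µM ligand in 10 mM HEPES-NaOH pH 7.0, 5 mM DTT and 100 mM NaCl. Irradiated with UVA (4 W, 365 nm) at rt. Analysed by reversed-phase C18 HPLC at 50 °C with 254 nm detection, TEAA pH 7.0/MeCN gradient. Product peak identified by MALDI-TOF MS.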

[18] = Induction of DNA cleavage in 5'-FAM-DNA1(U)/DNA2(A) duplex DNA (unknown origin) assessed as formation of delta elimination production DNA7 at 10 uM measured for 5 hrs by fluorescence based PAGE analysis; outline: as §1
[19] = Binding affinity to A-F-A/T-C-T duplex DNA (unknown origin) assessed as change in melting temperature at 10 uM by UV-Vis spectrophotometric analysis (reference value: 29.9 +/- 0.3 degC)
[20] = Binding affinity to A-F-C/T-C-G duplex DNA (unknown origin) assessed as change in melting temperature at 10 uM by UV-Vis spectrophotometric analysis (reference value: 30.7 +/- 0.3 degC)
[21] = Induction of DNA cleavage in 5'-FAM-DNA1(U)/DNA2(C) duplex DNA (unknown origin) assessed as formation of delta elimination production DNA7 at 10 uM measured for 5 hrs by fluorescence based PAGE analysis; outline: as §1
[22] = Binding affinity to A-F-C/T-T-G duplex DNA (unknown origin) assessed as change in melting temperature at 10 uM by UV-Vis spectrophotometric analysis (reference value: 33.0 +/- 0.4 degC)
[23] = Photo-activated binding affinity to C-F-A/G-C-T duplex DNA (unknown origin) at 100 uM measured for 24 hrs by HPLC analysis; outline: as §2
[24] = Photo-activated binding affinity to A-F-C/T-C-G duplex DNA (unknown origin) assessed as induction of photo reaction at 100 uM measured for 3 hrs by HPLC analysis; outline: as §2
[25] = Induction of DNA cleavage in 5'-FAM-DNA1(U)/DNA2(C) duplex DNA (unknown origin) assessed as formation of delta elimination production DNA7 at 10 uM by fluorescence based PAGE analysis; outline: as §1
[26] = Induction of DNA cleavage in 5'-FAM-DNA1(U)/DNA2(C) duplex DNA (unknown origin) assessed as increase in slower moving bands at 10 uM measured after 1 hr by fluorescence based PAGE analysis
[27] = Photo-activated binding affinity to A-F-C/T-T-G duplex DNA (unknown origin) at 100 uM measured for 24 hrs by HPLC analysis; outline: as §2
[28] = Photo-activated binding affinity to A-F-C/T-A-G duplex DNA (unknown origin) at 100 uM measured for 24 hrs by HPLC analysis; outline: as §2
[29] = Photo-activated binding affinity to A-F-C/T-G-G duplex DNA (unknown origin) at 100 uM measured for 24 hrs by HPLC analysis; outline: as §2
[30] = Induction of DNA cleavage in 5'-FAM-DNA1(U)/DNA2(C) duplex DNA (unknown origin) assessed as formation of beta elimination production DNA4 at 10 uM measured for 30 min by fluorescence based PAGE analysis; outline: as §1
[31] = Photo-activated binding affinity to A-F-A/T-C-T duplex DNA (unknown origin) at 100 uM measured for 24 hrs by HPLC analysis; outline: as §2

Compound	ΔTm [1] [°C]	ΔTm [2] [°C]	Activity [3]	Activity [4]	ΔTm [6] [°C]	Activity [7]	Activity [8]	Activity [9]	ΔTm [10] [°C]	Activity [11]	ΔTm [12] [°C]	ΔTm [13] [°C]	ΔTm [14] [°C]	ΔTm [15] [°C]	ΔTm [16] [°C]	Activity [17]	Activity [18]	ΔTm [19] [°C]	ΔTm [20] [°C]	Activity [21]	also measured
NCCCNCCCNCCCCCn1cnc2c(=S)[nH]c(N)nc21	0.6	0.6	Active	Active	4.1	Active	Active	Active	1	Active	2.8	0.7	3.8	0.9	0.6	Active	Active	3.3	4.2	Active	Activity [5]: Active; ΔTm [22]: 3.1 °C
NCCCNCCCNCCCn1cnc2c(=S)[nH]c(N)nc21	0.5	0.7	Active	Active	3.5	Active	Active	Active	0.5	Active	2.3	0.2	1.6	0.4	0.7	Active	Active	1.8	5.4	Active	Activity [23]: inactive; Activity [24]: Active; Activity [25]: Active; Activity [26]: Active; Activity [27]: inactive; Activity [28]: inactive; Activity [29]: inactive; Activity [30]: Active; Activity [31]: inactive; ΔTm [22]: 1.2 °C
NCCCNCCCNCCCn1cnc2c(=O)[nH]c(N)nc21																					Activity [26]: inactive
